Apaf-1 act: activators of human Apaf-1 apoptosome; O14727; Apaf-1 apoptosome caspase-3 activation, DEVD-Rh110 fluorescence; hits give low values; activity change, negative = activation, % at 20 µM; actives 0.31% (n = 330,000); AID 489031;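 active = activity change at or below -40% at 20 µM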
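system = biochemical Apaf-1 apoptosome reconstitution | buffer or medium = 20 mM HEPES pH 7.5 with CHAPS, BSA | also added = dATP and cytochrome c as apoptosome triggers, (Z-DEVD)2-Rh110 substrate | incubation = 30 min compound preincubation and 50 min reaction, both room temperature | measured by = fluorescence, 540 nm emission, 480 nm excitation | read-out basis = Caspase-3 cleavage activity downstream of Apaf-1 activation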
Rh110 act interf: counter-screen for Apaf-1 activators: fluorescence interference. shares compounds with Apaf-1 act. Rh110 fluorescence interference, quenched caspase reaction, Ex480/Em540. fluorescence interference (activity change), % at 20 µM, hits read low. 980 tested, under 10 active;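 active = mean activity change at or below -40% when tested at 20 µM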
Apaf-1 act conf: Apaf-1 (human) activation, single-dose confirmed; shares compounds with Apaf-1 act; reconstituted apoptosome caspase-3 activity, DEVD-Rh110 fluorescence; hits give low values; activity change, negative = activation, % at 20 µM; actives 5% (n = 980); AID 504617;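 active = mean activity change at or below -40%, meaning activation of 40% or more, at 20 µM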
Fluor interf act: Apaf-1 activator counter-screen fluorescence artifact. 55 tested, under 10 active. shares compounds with Apaf-1 act. fluorescence interference counterscreen, Apaf-1 activator assay. EC50, µM; call rule not given here
Numbers without * were called inactive; . = no result shown. These entries were drawn from the full list.

SMILES | Apaf-1 act | Rh110 act interf | Apaf-1 act conf | others
COc1ccc(N)cc1-n1c(C)ccc1C | 84 | . | .
CC(C)(C)c1ccc(/C=C(\C#N)C(=O)Nc2ccccn2)cc1 | -186* | 2 | 21
COc1cc2c(C#N)c(N3CCc4ccccc4C3)nc(N)c2c(N)n1 | 94 | . | .
Cc1cc(C)c(S(=O)(=O)/N=C2\C=C(NS(=O)(=O)c3ccccc3)C(=O)c3ccccc32)c(C)c1 | 64 | . | .
Cc1ccc(C(=O)c2c3ccc(N)cc3nn2CCC(N)=O)cc1 | 82 | . | .
c1csc(-c2nc3c4ccccc4c4ccccc4c3[nH]2)c1 | 44 | . | .
NC1=C(Br)C(=O)c2ccccc2C1=O | 71 | . | .
O=C(CN(Cc1cccs1)C(=O)CNS(=O)(=O)c1ccc(Cl)cc1)NCC1CCCO1 (stereo unspecified) | -292* | 1 | 9
CC(N=Cc1cccc(O)c1O)c1ccccc1 (stereo unspecified) | 71 | . | .
COc1ccc(Br)cc1C1CC(=O)N2CN(C)CSC2=C1C#N (stereo unspecified) | 42 | . | .
CCN1CCN(S(=O)(=O)c2ccc(Cl)c(C(=O)Nc3ccccc3N3CCCC3)c2)CC1 | -74* | 11 | 13
CC(NC(=O)c1ccco1)C(=O)OCc1cccc(C(F)(F)F)c1 (stereo unspecified) | -50* | 0 | 9
CC[C@]12c3[nH]c4ccc(Cl)cc4c3CCN1C(=O)[C@@H](CC(=O)NCC13CC4CC(CC(C4)C1)C3)C[C@@H]2C(=O)N1CCN(C(=O)c2ccco2)CC1 | 44 | . | .
Cc1noc(C)c1S(=O)(=O)N1CCCC(C(=O)NCC2CCCO2)C1 (stereo unspecified) | -89* | 9 | 12
CC(=O)N1CCC(=O)Nc2ccc([N+](=O)[O-])cc21 | -64* | 5 | 10
COc1ccc(CC(=O)Nc2ccc(S(=O)(=O)Nc3onc(C)c3C)cc2)cc1OC | -91* | 0 | 12
N#CC1=C(N)C(C#N)(C#N)[C@H](c2ccoc2)[C@H]2CN(Cc3ccccc3)CC=C12 | 59 | . | .
CC(C)COc1ccc(C(=O)Nc2scc(-c3ccc(Cl)cc3Cl)c2C(N)=O)cc1 | 45 | . | .
Cc1cccc(OCC(O)Cn2c(=N)n(Cc3ccccc3)c3ccccc32)c1 (stereo unspecified) | 58 | . | .
CCCCCCCCCCCCC/C=C/[C@@H](O)[C@@H](N)CO | 79 | . | .
CN1CCN(CC(=O)N2CCn3c4c(c5cc(C6CCCCC6)ccc53)CCCC42)CC1 (stereo unspecified) | 58 | . | .
Cc1ccc(/C=C2\SC(=S)N(CCC(=O)NNC(=O)c3ccc(O)cc3)C2=O)cc1 | -63* | 15 | 26
C=C(C)C(=O)Nc1cccc(C2=NOC3(C2)C[C@H](C(N)=O)N(C(=O)c2ccccc2C(=O)c2ccccc2)C3)c1 (stereo partly specified) | -270* | 6 | -125* | Fluor interf act=>100
CC(C)OP(=O)(OC(C)C)C(Nc1ccccn1)c1ccc(F)cc1 (stereo unspecified) | 55 | . | .
O=C1CC(N2CCOCC2)=NN1c1ccc([N+](=O)[O-])cc1 | 94 | . | .
SMILES | Apaf-1 act | Rh110 act interf | Apaf-1 act conf | others
COC(=O)CCC(=O)OC1(C)C(=O)C=C2C=C(C3CC3)N(CCCCO)C=C2C1=O (stereo unspecified) | 64 | . | .
COc1ccc(O)c(C(=O)c2cc(C#N)c(=O)n(-c3c(C)n(C)n(-c4ccccc4)c3=O)c2)c1 | -40* | 4 | 13
C#CCOCCOCCOCCNc1nc(N2CCN(C(=O)CCCCCCCCCCNC(=O)Cn3cc(C[C@@H](C)O)nn3)CC2)nc(N2CCN(C(=O)CCCCCCCCCCNC(=O)[C@@H](CCC(=O)O)n3cc(CCCCCN)nn3)CC2)n1 | 52 | . | .
CCN1CCN(CCNC(=O)c2cn(C(C)c3ccccc3F)nn2)CC1 (stereo unspecified) | -78* | 8 | 16
O=C(NCc1nc2ccccc2[nH]1)C1=C[C@H](c2ccccc2)C[C@H](OCc2ccc(CO)cc2)O1 | -127* | 5 | 27
O=C(COC(=O)Cc1ccsc1)Nc1ccc(F)cc1Cl | -52* | -7 | 10
C=CCn1c(N)c(C(=O)OC(C)(C)C)c2nc3ccccc3nc21 | 67 | . | .
Cc1c(Cl)cccc1N=C1SCCN1C(=O)CN1C(=O)NC2(CCCC2)C1=O | 40 | . | .
O=C(CN1CCN(Cc2ccccc2)CC1)Nc1cccc(S(=O)(=O)N2CCCCCC2)c1 | -174* | 10 | 15
O=C1Nc2ccccc2N2CCCC12 (stereo unspecified) | 78 | . | .
CC1=NN(c2ccccc2)C(=O)/C1=C/c1ccc(Cl)cc1 | 96 | . | .
CCOC(=O)N=Nc1c2ccccc2c2nc3no[nH]c3nc12 | 88 | . | .
CN1/C(=C\C(=O)COC(=O)c2ccc([N+](=O)[O-])o2)C(C)(C)c2ccccc21 | 56 | . | .
CCN(CC)c1ccc(/C=N/N2CCN(Cc3ccccc3)CC2)c(O)c1 | -50* | 0 | 14
Cc1cccc(N2CCN(C(=O)c3cc4cc(F)ccc4[nH]3)CC2)c1C | 42 | . | .
CN(C(=S)Nc1ccc(SC(F)F)cc1)c1ccc(O)cc1 | 70 | . | .
Cc1cccc(NC(=O)c2sc3nc4c(c(-c5cccs5)c3c2N)CN(C)CC4)c1 | 50 | . | .
CC(=O)c1cccc(-c2ccc3c(=O)[nH]c(Nc4ccccc4)cc3c2)c1 | 96 | . | . | Fluor interf act=>100
COc1ccc(-c2nc3nc(C)c(Cc4ccccc4)c(=O)n3[nH]2)cc1 | 49 | . | . | Fluor interf act=>100
NNC(=O)c1ccc(Cn2cc(Br)c(N)n2)cc1 | -40* | 4 | 5
O=C(CSc1nnnn1-c1ccc(C(=O)O)cc1)NC1CC1 | -324* | -3 | 7
COc1ccc(CNC[C@@H](CCCCN(C)Cc2ccc(OC)cc2)N2C[C@H](c3ccccc3)N(CCc3ccc(Cl)c(Cl)c3)C(=O)C2=O)cc1 | 49 | . | .
COc1cc(CNc2ccc(N3CCOCC3)cc2)cc(Br)c1OC | -85* | 3 | 2
COc1ccc(NC(=O)CCl)cn1 | 67 | . | .
O=C(NCCC(=O)N1CCN(c2cccc(Cl)c2)CC1)c1ccc(Br)cc1 | 44 | . | .
SMILES | Apaf-1 act | Rh110 act interf | Apaf-1 act conf | others
CCN1CCN(C2=C(NS(=O)(=O)c3ccc(Br)cc3)C(=O)c3ccccc3C2=O)CC1 | 88 | . | .
CC(=O)c1ccc(N2CCN(C(=O)CCN3C(=S)NC(C)(C)CC3C)CC2)cc1 (stereo unspecified) | -139* | 7 | 16
Cc1ccsc1C=Nc1ccc(O)cc1 | 94 | . | .
COc1ccccc1CNS(=O)(=O)c1ccc(-c2cc(C)no2)cc1 | 45 | . | .
CC(C)(C)N1C(=O)Cc2c1nc(N)c1c(N)nc(N3CCCCC3CO)c(C#N)c21 (stereo unspecified) | 99 | . | .
Oc1c(Br)cc(Br)cc1CNc1cccc2cccnc12 | 92 | . | .
O=C(NCCCCCCNC(=O)OC1CCS(=O)(=O)C1)OC1CCS(=O)(=O)C1 (stereo unspecified) | -48* | 8 | 4
CN(C)c1ccc2nc3ccc(=[N+](C)C)cc-3sc2c1 | 64 | . | .
Cc1[nH]c2ccc(C(=O)NCC(C)(C)N3CCOCC3)cc2c1C | -519* | 0 | 8
CCC[C@@H](CN1CCC[C@H]1CN1C(N)=NC[C@@H]1Cc1ccccc1)N1C[C@@H]([C@H](C)CC)N(CCCC2CCCC2)C1=N | 77 | . | .
CCOC(=O)N1CCC(Nc2c(-c3ccc(C)c(C)c3)c(=O)c2=O)CC1 | -202* | 10 | 12
COc1cc2cc(NC(C)=O)cc(NCc3ccccc3)c2cc1OC | 88 | . | .
COc1ccc(NC(=S)Nc2ccc3nsnc3c2)cc1 | 97 | . | .
Cc1nnc(SCC(=O)NCc2ccco2)n1Cc1ccccc1 | -428* | -5 | 13

Source: PubChem
